Assay results taken from ChEMBL document CHEMBL1124254, “Pumiliotoxin alkaloids: relationship of cardiotonic activity to sodium channel activity and phosphatidylinositol turnover” (1988).

Key:
Type in all cases: functional
[1] = species: Cavia porcellus; assay: Cardiotonic activity was measured in guinea pig atria at 54 uM concentration; Ranking -
Outline: (§1)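 Isolated atria suspended at 37 °C in Tyrode's solution aerated with O2-CO2 (95:5). After at least 1 h equilibration, cumulative dose-response curves for rate and force of spontaneous contractions were built by serial additions of alkaloid in methanol, at least 10 min apart. Effects given at 54 μM; values are averages of two to six experiments.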

[2] = species: Cavia porcellus; assay: Phosphoinositide breakdown in guinea pig brain synaptoneurosomes.; design: concentration or dose not given beside the values
Outline: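 Guinea pig cerebral cortex synaptoneurosomes (~1 mg protein per tube) were labelled 60 min at 37 °C with 1 μM [3H]inositol in Krebs-Henseleit buffer (pH 7.4). LiCl was added, and agents were added 10 min later for 90 min at 37 °C under O2-CO2. [3H]inositol 1-phosphate was isolated by anion exchange and counted. Results are percent of control, means ± SEM (n = 3) or single values at 10 μM.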

[3] = species: Cavia porcellus; assay: Specific sodium influx was measured in guinea pig brain synaptoneurosomes at 100 uM concentration (10s of incubation)
[4] = species: Mus musculus; assay: Phosphoinositide (PI) breakdown was measured in mouse atria at 10 uM
Outline: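 Male mouse (20-25 g) right and left atria were prelabelled for 60 min at 37 °C in Krebs-Henseleit buffer (pH 7.4) with 1 μM [3H]inositol. LiCl (10 mM final) was added, and agents were added 15 min later at 10 μM for 30 min at 37 °C. [3H]inositol phosphates in the TCA extract were separated by anion exchange. Results are percent of control, two to four determinations ± SEM.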

[5] = species: Cavia porcellus; assay: Cardiotonic activity was measured in guinea pig atria at 54 uM concentration; Ranking; outline: as §1
[6] = species: Cavia porcellus; assay: Cardiotonic activity was measured in guinea pig atria at 18 uM concentration; Ranking
Outline: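 Isolated spontaneously beating atria held at 37 °C in Tyrode's solution gassed with 95:5 O2-CO2, equilibrated at least 1 h. Alkaloid was added serially in methanol, at least 10 min apart, to build cumulative dose-response curves. Rate and force of spontaneous contractions were recorded. Values are averages of two to six experiments.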

Row | Compound | Activity [1] | Activity [2] | Activity [3] | Activity [4] | Activity [5] | Activity [6]
1 | CCC(=O)/C(C)=C/C[C@@H](C)/C=C1\CN2CCC[C@H]2[C@@](C)(O)C1 | Ranking - | 109% |  |  |  | 
2 | CCC(OC)/C(C)=C/C[C@@H](C)/C=C1\CN2CCC[C@H]2[C@@](C)(O)C1 (stereo not given in full) | Ranking - | 118% | 0.29 nM (mg of protein)-1 | 92% |  | 
3 | C=CCCCC/C=C1\CN2CCC[C@H]2[C@@](C)(O)C1 | Ranking - | 112% |  |  |  | 
4 | C/C(=C\C[C@@H](C)/C=C1\CN2CCC[C@H]2[C@@](C)(O)C1)[C@H](O)[C@H](C)O |  | 129% |  |  | Ranking | 
5 | CC[C@@H](O)/C(C)=C/C[C@@H](C)/C=C1\CN2CCC[C@H]2[C@@](C)(O)[C@@H]1O |  | 137% |  |  | Ranking | 
6 | CC[C@H](O)/C(C)=C/C[C@@H](C)/C=C1\CN2CCC[C@H]2[C@@](C)(O)[C@@H]1O |  | 275% |  |  |  | Ranking
7 | C[C@@H](/C=C1\CN2CCC[C@H]2[C@@](C)(O)C1)CCO | Ranking - | 110% |  |  |  | 
8 | C/C(=C\C[C@@H](C)/C=C1\CN2CCC[C@H]2[C@@](C)(O)C1)[C@@H](O)[C@H](C)O |  |  |  |  | Ranking | 
9 | C/C(=C\C[C@@H](C)/C=C1\CN2CCC[C@H]2[C@@](C)(O)[C@H]1O)[C@@H](O)[C@@H](C)O |  | 176% |  |  | Ranking | 
10 | CC[C@H](O)/C(C)=C/C[C@@H](C)/C=C1\CN2CCC[C@H]2[C@@](C)(O)C1 |  |  |  |  | Ranking | 
11 | CC(O)CC[C@@H](C)/C=C1\CN2CCC[C@H]2[C@@](C)(O)C1 (stereo not given in full) |  | 129% |  |  | Ranking | 
12 | C[C@@H](/C=C1\CN2CCC[C@H]2[C@@](C)(O)C1)CCOCc1ccccc1 | Ranking - | 102% |  |  |  | 
13 | CCC(O)/C(C)=C/C[C@@H](C)/C=C1\CN2CCC[C@H]2[C@@](C)(O)C1 (stereo not given in full) |  | 172% | 0.72 nM (mg of protein)-1 | 114% | Ranking | 
14 | CCC[C@@H](C)/C=C1\CN2CCC[C@H]2[C@@](C)(O)[C@@H]1O |  | 138% |  |  | Ranking | 
15 | CCCC[C@@H](C)/C=C1\CN2CCC[C@H]2[C@@](C)(O)C1 | Ranking - | 132% |  |  |  | 
16 | C[C@]1(O)C/C(=C/CCCCCCO)CN2CCC[C@H]21 | Ranking - | 122% |  |  |  | 
17 | C[C@H](/C=C1\CN2CCC[C@H]2[C@@](C)(O)C1)CCO | Ranking - | 115% |  |  |  | 
18 | CCC[C@H](C)/C=C1\CN2CCC[C@H]2[C@@](C)(O)[C@H]1O | Ranking - | 116% |  |  |  | 
19 | C/C(=C\C[C@@H](C)/C=C1\CN2CCC[C@H]2[C@@](C)(O)[C@@H]1O)[C@@H](O)[C@@H](C)O |  | 304% |  |  |  | Ranking
20 | C/C(=C\C[C@H](C)/C=C1\CN2CCC[C@H]2[C@@](C)(O)C1)[C@@H](O)[C@@H](C)O |  | 110% |  |  | Ranking | 
21 | C/C(=C\C[C@@H](C)/C=C1\CN2CCC[C@H]2[C@@](C)(O)C1)[C@@H](O)[C@@H](C)O |  | 280% | 3.05 nM (mg of protein)-1 | 150% |  | 
